According to ChEMBL document CHEMBL4364294 (J Med Chem, 2019):

Tests used:
[1] = AUC (0 to infinity) in dog at 1 mg/kg, iv administered as single dose; format: ADME, organism-based, Canis lupus familiaris; design: dose 1 mg/kg, route intravenous, time infinity; settings: in vivo
Procedure, shortened: (§1)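 Dogs were given single intravenous doses, or oral doses from 5 to 50 mg/kg. Plasma PK parameters were CL, AUC0-inf, t1/2, Cmax and %F.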

[2] = Half life in C57Bl6 mouse at 10 mg/kg, iv administered as single dose; format: ADME, organism-based; settings: in vivo
Procedure, shortened: (§2)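 C57Bl/6 mice were given single intravenous or oral doses (oral at 10 and 100 mg/kg). Plasma PK parameters were CL, AUC0-inf, t1/2, Cmax and %F.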

[3] = Cmax in C57Bl6 mouse at 10 mg/kg, po administered as single dose; format: ADME, organism-based; design: dose 10 mg/kg, route oral; settings: in vivo; procedure, shortened: as §2
[4] = Clearance in dog at 25 mg/kg, iv administered as single dose; format: ADME, organism-based, Canis lupus familiaris; settings: in vivo; procedure, shortened: as §1
[5] = Half life in C57Bl6 mouse at 100 mg/kg, po administered as single dose; format: ADME, organism-based; settings: in vivo; procedure, shortened: as §2
[6] = Clearance in dog at 10 mg/kg, iv administered as single dose; format: ADME, organism-based, Canis lupus familiaris; settings: in vivo; procedure, shortened: as §1
[7] = Cmax in dog at 5 mg/kg, po administered as single dose; format: ADME, organism-based, Canis lupus familiaris; design: dose 5 mg/kg, route oral; settings: in vivo; procedure, shortened: as §1
[8] = Oral bioavailability in dog at 50 mg/kg administered as single dose; format: ADME, organism-based, Canis lupus familiaris; settings: in vivo
Procedure, shortened: (§3)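 Dogs were dosed once, by iv injection or orally, with oral doses spanning 5 to 50 mg/kg. Plasma pharmacokinetic parameters were derived: CL, AUC0-inf, t1/2, Cmax and %F.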

[9] = Clearance in dog at 3 mg/kg, iv administered as single dose; format: ADME, organism-based, Canis lupus familiaris; settings: in vivo; procedure, shortened: as §1
[10] = AUC (0 to infinity) in Sprague-Dawley rat at 10 mg/kg, iv administered as single dose; format: ADME, organism-based; design: dose 10 mg/kg, time infinity, route intravenous; settings: in vivo
Procedure, shortened: (§4)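 Sprague-Dawley rats were given single doses, intravenous at 10–50 mg/kg or oral at 10, 25 and 50 mg/kg. Plasma PK parameters were CL, AUC0-inf, t1/2, Cmax and %F.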

[11] = AUC (0 to infinity) in C57Bl6 mouse at 10 mg/kg, iv administered as single dose; format: ADME, organism-based; design: dose 10 mg/kg, time infinity, route intravenous; settings: in vivo; procedure, shortened: as §2
[12] = Clearance in Sprague-Dawley rat at 10 mg/kg, iv administered as single dose; format: ADME, organism-based; settings: in vivo; procedure, shortened: as §4
[13] = Oral bioavailability in dog at 15 mg/kg administered as single dose; format: ADME, organism-based, Canis lupus familiaris; settings: in vivo; procedure, shortened: as §3
[14] = AUC (0 to infinity) in rat at 250 mg/kg administered twice daily for 28 days with 2 week recovery; format: ADME, organism-based; design: dose 250 mg/kg, time infinity; settings: in vivo
[15] = Clearance in Sprague-Dawley rat at 50 mg/kg, iv administered as single dose; format: ADME, organism-based; settings: in vivo; procedure, shortened: as §4
[16] = Half life in dog at 1 mg/kg, iv administered as single dose; format: ADME, organism-based, Canis lupus familiaris; settings: in vivo; procedure, shortened: as §3
[17] = Half life in Sprague-Dawley rat at 50 mg/kg, po administered as single dose; format: ADME, organism-based; settings: in vivo
Procedure, shortened: (§5)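 Sprague-Dawley rats each received one dose of drug, either iv across 10-50 mg/kg or orally at 10, 25 and 50 mg/kg. Plasma pharmacokinetics covered CL, AUC0-inf, t1/2, Cmax and Tmax. Oral bioavailability (%F) was obtained from the oral and iv exposures.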

[18] = Clearance in Sprague-Dawley rat at 25 mg/kg, iv administered as single dose; format: ADME, organism-based; settings: in vivo; procedure, shortened: as §4
[19] = Half life in Sprague-Dawley rat at 25 mg/kg, po administered as single dose; format: ADME, organism-based; settings: in vivo; procedure, shortened: as §5
[20] = AUC (0 to infinity) in dog at 10 mg/kg, iv administered as single dose; format: ADME, organism-based, Canis lupus familiaris; design: dose 10 mg/kg, time infinity, route intravenous; settings: in vivo; procedure, shortened: as §1
[21] = Cmax in Sprague-Dawley rat at 25 mg/kg, po administered as single dose; format: ADME, organism-based; design: dose 25 mg/kg, route oral; settings: in vivo; procedure, shortened: as §4
[22] = Half life in Sprague-Dawley rat at 10 mg/kg, po administered as single dose; format: ADME, organism-based; settings: in vivo; procedure, shortened: as §5
[23] = Oral bioavailability in C57Bl6 mouse at 10 mg/kg administered as single dose; format: ADME, organism-based; settings: in vivo
Procedure, shortened: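 C57Bl/6 mice received a single oral dose of 10 or 100 mg/kg, with iv dosing run for comparison. Plasma AUC0-inf, t1/2, Cmax and oral bioavailability (%F) were determined.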

[24] = Aqueous solubility of the compound at pH 1; format: physicochemical
[25] = Permeability across basolateral to apical side in human Caco2 cells; format: ADME, cell-based; settings: Caco-2, read-out: permeability
[26] = Cmax in dog at 50 mg/kg, po administered as single dose; format: ADME, organism-based, Canis lupus familiaris; design: dose 50 mg/kg, route oral; settings: in vivo; procedure, shortened: as §1
[27] = Drug uptake in C57Bl6 mouse plasma at 50 mg/kg, po administered as single dose measured at 1 hr post-dose; format: ADME, organism-based; settings: in vivo
Procedure, shortened: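 C57Bl/6 mice received a single oral dose of 50 mg/kg. Drug levels were compared in plasma and other organs over time after dosing.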

[28] = Aqueous solubility of the compound at pH 6.5; format: physicochemical
[29] = Clearance in C57Bl6 mouse at 10 mg/kg, iv administered as single dose; format: ADME, organism-based; settings: in vivo; procedure, shortened: as §2
[30] = Half life in dog at 3 mg/kg, iv administered as single dose; format: ADME, organism-based, Canis lupus familiaris; settings: in vivo; procedure, shortened: as §3
[31] = AUC (0 to infinity) in C57Bl6 mouse at 100 mg/kg, po administered as single dose; format: ADME, organism-based; design: dose 100 mg/kg, time infinity, route oral; settings: in vivo; procedure, shortened: as §2
[32] = Half life in Sprague-Dawley rat at 10 mg/kg, iv administered as single dose; format: ADME, organism-based; settings: in vivo; procedure, shortened: as §4
[33] = Tmax in Sprague-Dawley rat at 10 to 50 mg/kg, po administered as single dose; format: ADME, organism-based; settings: in vivo; procedure, shortened: as §5
[34] = Cmax in dog at 15 mg/kg, po administered as single dose; format: ADME, organism-based, Canis lupus familiaris; design: dose 15 mg/kg, route oral; settings: in vivo; procedure, shortened: as §1
[35] = Cmax in Sprague-Dawley rat at 50 mg/kg, po administered as single dose; format: ADME, organism-based; design: dose 50 mg/kg, route oral; settings: in vivo; procedure, shortened: as §4
[36] = Half life in dog at 10 mg/kg, iv administered as single dose; format: ADME, organism-based, Canis lupus familiaris; settings: in vivo; procedure, shortened: as §3

Work on `O[C@H](C[C@H]1c2c(F)cccc2-c2cncn21)[C@H]1CC[C@H](O)CC1` [NAVOXIMOD] yielded an AUC(0-inf) [1] of 282 ng·h/mL, a half-life [2] of 3.9 h and a Cmax [3] of 2260 ng/mL. The clearance [4] was 41.4 mL/min/kg, the half-life [5] was 3.3 h and the clearance [6] was 53.7 mL/min/kg. For the same molecule, the Cmax [7] was 132 ng/mL, the bioavailability [8] was 43% and the clearance [9] was 56.1 mL/min/kg. The AUC(0-inf) [10] was 3930 ng·h/mL, the AUC(0-inf) [11] was 6130 ng·h/mL and the clearance [12] was 44.6 mL/min/kg. It also gave a bioavailability [13] of 22.3%, an AUC(0-inf) [14] of 22500 ng·h/mL and a clearance [15] of 23.2 mL/min/kg. It also gave a half-life [16] of 2.2 h, a half-life [17] of 1.06 h and a clearance [18] of 32 mL/min/kg. For the same molecule, the half-life [19] was 1.15 h, the AUC(0-inf) [20] was 3130 ng·h/mL and the Cmax [21] was 6420 ng/mL. For the same molecule, the half-life [22] was 1.05 h, the bioavailability [23] was 69% and the solubility [24] was greater than 200 µM. For the same molecule, the Papp B→A [25] was 35 ×10⁻⁶ cm/s, the Cmax [26] was 7860 ng/mL and the Drug uptake [27] was “Active”. The solubility [28] was greater than 200 µM, the clearance [29] was 27.5 mL/min/kg and the half-life [30] was 1.6 h. The AUC(0-inf) [31] was 60200 ng·h/mL, the half-life [32] was 1.44 h and the Tmax [33] was 0.5 h. It also gave a Cmax [34] of 1400 ng/mL, a Cmax [35] of 10000 ng/mL and a half-life [36] of 4.8 h.
